Experimental data reported in ChEMBL document CHEMBL1148104, “New sugar-mimic alkaloids from the pods of Angylocalyx pynaertii” (J Nat Prod, 2002).
pIC50, pKi: −log10 of the molar value.

Columns and labels:
[1] = Inhibition of Aspergillus niger amyloglucosidase assessed as glucose release by Glucose B-test
How it was run: (§1)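 Disaccharide substrate suited to each enzyme, at that enzyme's optimum pH. Released D-glucose was measured colorimetrically with the Glucose B-test.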

[2] = Inhibition of yeast isomaltase alpha-glucosidase assessed as glucose release by Glucose B-test
Beta-mannosidase = biological target: T1, Beta-mannosidase (Rattus norvegicus, UniProt Q4FZV0); assay: Inhibition of rat epididymis beta-mannosidase assessed as p-nitrophenol release by spectrophotometrically
T1 sequence (Q4FZV0 whole entry): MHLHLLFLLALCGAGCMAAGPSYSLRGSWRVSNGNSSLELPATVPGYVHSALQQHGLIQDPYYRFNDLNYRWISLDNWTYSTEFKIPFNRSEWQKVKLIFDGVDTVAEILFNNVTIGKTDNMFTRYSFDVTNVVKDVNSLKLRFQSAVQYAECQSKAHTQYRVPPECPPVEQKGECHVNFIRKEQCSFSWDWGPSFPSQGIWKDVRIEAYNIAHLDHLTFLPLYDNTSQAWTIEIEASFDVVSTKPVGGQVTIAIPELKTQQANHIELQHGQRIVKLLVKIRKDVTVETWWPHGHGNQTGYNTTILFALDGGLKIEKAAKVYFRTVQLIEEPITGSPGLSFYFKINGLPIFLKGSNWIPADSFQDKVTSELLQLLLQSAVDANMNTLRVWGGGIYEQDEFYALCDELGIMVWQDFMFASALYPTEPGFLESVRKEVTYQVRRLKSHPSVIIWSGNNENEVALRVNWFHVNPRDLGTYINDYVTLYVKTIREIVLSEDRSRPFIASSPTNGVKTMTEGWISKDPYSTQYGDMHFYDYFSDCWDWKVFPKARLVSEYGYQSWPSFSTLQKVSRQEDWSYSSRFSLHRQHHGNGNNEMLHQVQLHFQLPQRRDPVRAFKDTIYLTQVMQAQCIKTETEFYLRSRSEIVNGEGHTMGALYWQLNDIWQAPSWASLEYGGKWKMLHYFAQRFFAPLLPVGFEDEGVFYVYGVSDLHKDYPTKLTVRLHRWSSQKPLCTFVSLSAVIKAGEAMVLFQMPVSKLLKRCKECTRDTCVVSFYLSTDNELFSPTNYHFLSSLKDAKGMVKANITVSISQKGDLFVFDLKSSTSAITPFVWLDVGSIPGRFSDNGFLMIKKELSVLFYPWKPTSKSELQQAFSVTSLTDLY

[3] = Inhibition of rat epididymis alpha-mannosidase assessed as p-nitrophenol release by spectrophotometrically
Uncharacterized protein = biological target: T2, Uncharacterized protein (Sus scrofa, UniProt I3LIR5); assay: Inhibition of pig kidney trehalase assessed as p-nitrophenol release by spectrophotometrically
T2 sequence (I3LIR5 whole entry): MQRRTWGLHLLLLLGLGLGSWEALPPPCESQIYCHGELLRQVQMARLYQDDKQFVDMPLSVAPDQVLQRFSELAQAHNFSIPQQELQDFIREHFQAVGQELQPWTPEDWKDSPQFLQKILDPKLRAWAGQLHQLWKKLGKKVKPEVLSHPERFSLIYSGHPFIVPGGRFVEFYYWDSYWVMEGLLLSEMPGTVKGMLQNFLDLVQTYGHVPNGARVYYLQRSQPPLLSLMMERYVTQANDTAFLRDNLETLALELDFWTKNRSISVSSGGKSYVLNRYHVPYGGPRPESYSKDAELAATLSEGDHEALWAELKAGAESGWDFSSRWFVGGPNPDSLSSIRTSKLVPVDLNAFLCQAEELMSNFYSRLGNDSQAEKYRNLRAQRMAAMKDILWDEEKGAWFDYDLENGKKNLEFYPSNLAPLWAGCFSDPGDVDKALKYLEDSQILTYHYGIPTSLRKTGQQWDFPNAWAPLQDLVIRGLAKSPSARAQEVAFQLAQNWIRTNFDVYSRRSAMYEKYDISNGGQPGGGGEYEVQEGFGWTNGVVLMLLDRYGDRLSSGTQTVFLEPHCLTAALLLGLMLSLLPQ

Alpha-glucosidase MAL62 = Alpha-glucosidase MAL62 (Saccharomyces cerevisiae, UniProt P07265); assay: Inhibition of yeast maltase alpha-glucosidase assessed as glucose release by Glucose B-test
Chain of Alpha-glucosidase MAL62 (P07265 whole entry): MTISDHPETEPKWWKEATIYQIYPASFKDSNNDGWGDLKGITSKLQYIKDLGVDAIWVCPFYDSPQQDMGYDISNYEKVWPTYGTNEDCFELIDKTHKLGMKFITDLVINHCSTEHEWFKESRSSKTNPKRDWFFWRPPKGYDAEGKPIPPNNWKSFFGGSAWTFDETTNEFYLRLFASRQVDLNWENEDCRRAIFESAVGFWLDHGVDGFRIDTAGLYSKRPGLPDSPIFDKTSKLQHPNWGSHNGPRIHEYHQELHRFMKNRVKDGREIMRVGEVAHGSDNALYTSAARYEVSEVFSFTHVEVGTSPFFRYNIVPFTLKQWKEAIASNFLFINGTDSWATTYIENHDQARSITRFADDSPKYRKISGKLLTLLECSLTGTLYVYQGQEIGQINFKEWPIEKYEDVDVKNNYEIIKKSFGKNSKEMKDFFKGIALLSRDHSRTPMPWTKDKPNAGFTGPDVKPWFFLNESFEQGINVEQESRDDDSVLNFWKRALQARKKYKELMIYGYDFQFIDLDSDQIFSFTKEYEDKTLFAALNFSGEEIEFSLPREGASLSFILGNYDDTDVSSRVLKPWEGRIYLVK

[4] = Inhibition of rice alpha-glucosidase assessed as glucose release by Glucose B-test; set-up: species or system Oryza sativa; how it was run: as §1
[5] = Inhibition of yeast alpha-glucosidase assessed as p-nitrophenol release by spectrophotometrically; set-up: species or system Saccharomyces cerevisiae
How it was run: (§2)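 Assayed with the appropriate p-nitrophenyl glycoside substrate at each enzyme's optimum pH.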

[6] = biological target: Alpha-galactosidase (Coffea arabica) (UniProt Q42656); assay: Inhibition of coffee bean alpha-galactosidase assessed as p-nitrophenol release at 1000 uM by spectrophotometrically; how it was run: as §2
Chain of Alpha-galactosidase (Coffea arabica) (Q42656 16-378 limits assumed): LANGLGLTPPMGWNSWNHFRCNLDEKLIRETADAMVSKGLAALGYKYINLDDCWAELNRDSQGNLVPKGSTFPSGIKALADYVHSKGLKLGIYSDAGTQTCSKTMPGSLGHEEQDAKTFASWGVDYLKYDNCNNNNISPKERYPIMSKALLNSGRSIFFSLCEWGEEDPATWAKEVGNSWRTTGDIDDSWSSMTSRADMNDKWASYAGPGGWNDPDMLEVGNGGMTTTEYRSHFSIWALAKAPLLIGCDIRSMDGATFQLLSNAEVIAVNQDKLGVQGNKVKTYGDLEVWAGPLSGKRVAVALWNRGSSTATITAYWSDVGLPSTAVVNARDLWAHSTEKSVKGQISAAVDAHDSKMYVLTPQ

[7] = biological target: T3, Tissue alpha-L-fucosidase (Bos taurus) (UniProt Q2KIM0); assay: Inhibition of bovine epididymis alpha-L-fucosidase assessed as p-nitrophenol release at 1000 uM by spectrophotometrically; how it was run: as §2
T3 sequence (whole entry): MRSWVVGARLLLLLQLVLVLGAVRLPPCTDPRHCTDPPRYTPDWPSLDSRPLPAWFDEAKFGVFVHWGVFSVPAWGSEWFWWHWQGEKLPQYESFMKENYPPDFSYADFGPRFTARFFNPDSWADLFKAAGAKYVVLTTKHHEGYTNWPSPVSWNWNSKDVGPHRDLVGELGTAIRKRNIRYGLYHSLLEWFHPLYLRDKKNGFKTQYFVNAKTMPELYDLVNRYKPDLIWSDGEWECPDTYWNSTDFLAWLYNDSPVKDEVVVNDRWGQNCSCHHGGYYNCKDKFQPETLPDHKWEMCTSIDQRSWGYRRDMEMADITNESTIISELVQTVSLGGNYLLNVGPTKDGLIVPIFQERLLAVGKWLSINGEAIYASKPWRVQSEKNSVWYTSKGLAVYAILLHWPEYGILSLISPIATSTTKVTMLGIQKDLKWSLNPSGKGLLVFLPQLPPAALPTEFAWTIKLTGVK

[8] = biological target: T4, Beta-galactosidase (Bos taurus) (UniProt Q58D55); assay: Inhibition of bovine liver beta-galactosidase assessed as p-nitrophenol release at 1000 uM by spectrophotometrically; how it was run: as §2
T4 sequence (whole entry): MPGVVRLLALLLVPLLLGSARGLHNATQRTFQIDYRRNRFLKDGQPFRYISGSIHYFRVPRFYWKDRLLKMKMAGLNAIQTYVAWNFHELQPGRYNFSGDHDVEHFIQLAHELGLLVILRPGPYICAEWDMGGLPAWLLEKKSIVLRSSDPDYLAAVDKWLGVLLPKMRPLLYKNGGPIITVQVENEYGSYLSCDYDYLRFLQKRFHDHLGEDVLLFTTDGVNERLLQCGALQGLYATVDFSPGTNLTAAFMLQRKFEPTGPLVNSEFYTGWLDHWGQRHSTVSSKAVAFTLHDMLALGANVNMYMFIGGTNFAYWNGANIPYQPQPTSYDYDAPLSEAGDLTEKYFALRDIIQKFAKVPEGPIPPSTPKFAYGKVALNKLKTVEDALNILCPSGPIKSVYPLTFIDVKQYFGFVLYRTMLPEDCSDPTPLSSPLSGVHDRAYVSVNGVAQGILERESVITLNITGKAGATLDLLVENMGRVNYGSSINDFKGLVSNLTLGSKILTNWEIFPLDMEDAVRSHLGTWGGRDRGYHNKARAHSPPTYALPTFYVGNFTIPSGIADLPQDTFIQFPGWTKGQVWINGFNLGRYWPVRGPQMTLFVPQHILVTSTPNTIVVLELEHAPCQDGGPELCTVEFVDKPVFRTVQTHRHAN

[9] = biological target: T5, Tissue alpha-L-fucosidase (Bos taurus, UniProt Q2KIM0); assay: Inhibition of bovine epididymis alpha-L-fucosidase assessed as p-nitrophenol release by spectrophotometrically; how it was run: as §2
T5 sequence (Q2KIM0 whole entry): T3 sequence (whole entry)

Rattus norvegicus = organism: Rattus norvegicus; assay: Inhibition of rat epididymis alpha-mannosidase assessed as p-nitrophenol release at 1000 uM by spectrophotometrically
[10] = biological target: T6, Sucrase-isomaltase, intestinal (Rattus norvegicus, UniProt P23739); assay: Inhibition of rat intestinal sucrase assessed as glucose release by Glucose B-test
T6 sequence (P23739 1-1013 limits assumed): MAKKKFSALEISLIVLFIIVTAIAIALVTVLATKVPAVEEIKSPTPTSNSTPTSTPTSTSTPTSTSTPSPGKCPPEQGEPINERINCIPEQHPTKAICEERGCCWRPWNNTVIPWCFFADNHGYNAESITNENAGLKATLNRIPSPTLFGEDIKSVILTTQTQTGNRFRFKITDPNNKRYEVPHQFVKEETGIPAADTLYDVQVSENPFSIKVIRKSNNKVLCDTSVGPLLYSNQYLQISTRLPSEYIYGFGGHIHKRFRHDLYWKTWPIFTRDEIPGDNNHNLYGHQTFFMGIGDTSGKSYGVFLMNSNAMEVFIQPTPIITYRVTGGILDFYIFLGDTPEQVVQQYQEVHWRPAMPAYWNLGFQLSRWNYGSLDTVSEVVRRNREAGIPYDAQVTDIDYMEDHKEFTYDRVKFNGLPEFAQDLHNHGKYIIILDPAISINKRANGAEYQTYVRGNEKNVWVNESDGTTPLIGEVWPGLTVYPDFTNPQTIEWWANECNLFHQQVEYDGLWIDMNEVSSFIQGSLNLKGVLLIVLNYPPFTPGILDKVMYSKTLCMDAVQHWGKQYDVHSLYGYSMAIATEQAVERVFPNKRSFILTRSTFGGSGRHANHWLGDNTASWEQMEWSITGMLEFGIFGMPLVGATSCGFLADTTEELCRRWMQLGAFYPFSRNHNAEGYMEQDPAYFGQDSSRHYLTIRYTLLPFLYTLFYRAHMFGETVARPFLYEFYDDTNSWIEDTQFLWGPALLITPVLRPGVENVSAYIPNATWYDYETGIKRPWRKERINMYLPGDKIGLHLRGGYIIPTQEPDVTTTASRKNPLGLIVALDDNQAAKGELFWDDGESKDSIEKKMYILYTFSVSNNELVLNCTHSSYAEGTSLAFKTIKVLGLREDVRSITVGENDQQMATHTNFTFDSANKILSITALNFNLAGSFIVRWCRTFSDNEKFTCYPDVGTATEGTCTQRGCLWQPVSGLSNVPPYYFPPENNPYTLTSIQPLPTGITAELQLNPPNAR
T6 sequence (P23739 1014-1841 limits assumed): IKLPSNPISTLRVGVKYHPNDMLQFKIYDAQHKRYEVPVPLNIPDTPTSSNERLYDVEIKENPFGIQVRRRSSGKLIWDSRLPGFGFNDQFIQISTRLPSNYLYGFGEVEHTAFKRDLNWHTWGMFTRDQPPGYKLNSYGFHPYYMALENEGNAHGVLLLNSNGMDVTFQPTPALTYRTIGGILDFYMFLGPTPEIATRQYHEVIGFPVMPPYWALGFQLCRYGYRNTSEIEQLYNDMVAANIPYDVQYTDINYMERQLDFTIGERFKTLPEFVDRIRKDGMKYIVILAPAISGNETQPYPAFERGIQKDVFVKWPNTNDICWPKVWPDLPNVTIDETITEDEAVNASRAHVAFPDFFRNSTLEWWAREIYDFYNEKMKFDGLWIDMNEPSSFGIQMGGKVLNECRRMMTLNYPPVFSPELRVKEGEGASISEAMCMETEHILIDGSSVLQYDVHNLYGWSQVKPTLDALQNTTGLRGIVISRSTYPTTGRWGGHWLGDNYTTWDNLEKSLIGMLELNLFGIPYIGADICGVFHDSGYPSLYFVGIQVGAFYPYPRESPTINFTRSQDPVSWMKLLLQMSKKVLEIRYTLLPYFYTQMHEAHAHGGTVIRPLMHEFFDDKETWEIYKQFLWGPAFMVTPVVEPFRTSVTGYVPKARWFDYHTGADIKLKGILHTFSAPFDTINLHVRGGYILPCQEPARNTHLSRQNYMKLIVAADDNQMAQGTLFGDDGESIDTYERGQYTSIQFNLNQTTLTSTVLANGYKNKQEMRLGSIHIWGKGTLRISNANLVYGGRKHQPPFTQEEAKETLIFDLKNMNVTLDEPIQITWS

Oryza sativa = assay: Inhibition of rice alpha-glucosidase assessed as glucose release at 1000 uM by Glucose B-test; how it was run: as §1
[11] = biological target: Lysosomal alpha-glucosidase (Rattus norvegicus) (UniProt Q6P7A9); assay: Inhibition of rat intestinal maltase assessed as glucose release at 1000 uM by Glucose B-test
Chain of Lysosomal alpha-glucosidase (Rattus norvegicus) (Q6P7A9 whole entry): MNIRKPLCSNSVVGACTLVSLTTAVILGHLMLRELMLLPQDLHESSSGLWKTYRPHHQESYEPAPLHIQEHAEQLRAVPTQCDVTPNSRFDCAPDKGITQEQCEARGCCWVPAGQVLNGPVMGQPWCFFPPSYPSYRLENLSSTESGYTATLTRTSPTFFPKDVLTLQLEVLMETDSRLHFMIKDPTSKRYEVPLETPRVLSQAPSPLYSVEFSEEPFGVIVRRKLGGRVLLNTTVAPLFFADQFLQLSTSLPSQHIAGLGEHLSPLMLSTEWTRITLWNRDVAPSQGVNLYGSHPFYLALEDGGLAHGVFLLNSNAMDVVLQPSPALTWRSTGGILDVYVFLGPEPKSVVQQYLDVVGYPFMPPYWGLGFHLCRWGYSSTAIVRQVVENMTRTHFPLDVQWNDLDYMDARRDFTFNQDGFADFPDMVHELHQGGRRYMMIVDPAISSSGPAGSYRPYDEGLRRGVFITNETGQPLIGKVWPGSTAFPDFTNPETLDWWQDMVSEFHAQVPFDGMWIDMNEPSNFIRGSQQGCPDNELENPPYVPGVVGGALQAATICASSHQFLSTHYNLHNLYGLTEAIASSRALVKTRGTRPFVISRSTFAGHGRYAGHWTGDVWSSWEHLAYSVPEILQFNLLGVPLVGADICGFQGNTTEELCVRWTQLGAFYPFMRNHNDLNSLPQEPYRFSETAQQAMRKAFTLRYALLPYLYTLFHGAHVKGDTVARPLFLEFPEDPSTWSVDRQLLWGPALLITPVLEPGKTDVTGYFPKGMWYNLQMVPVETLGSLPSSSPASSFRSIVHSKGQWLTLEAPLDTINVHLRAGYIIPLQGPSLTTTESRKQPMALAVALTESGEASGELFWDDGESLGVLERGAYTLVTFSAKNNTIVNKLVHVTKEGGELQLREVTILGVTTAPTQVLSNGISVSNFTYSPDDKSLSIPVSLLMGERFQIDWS
How it was run: (§3)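 Enzyme source was brush border membranes prepared from rat small intestine. Maltase, sucrase and isomaltase activities were read with the matching disaccharide substrate at each enzyme's optimum pH, and liberated D-glucose was quantified colorimetrically by Glucose B-test.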

[12] = biological target: T7, Uncharacterized protein (Sus scrofa) (UniProt I3LIR5); assay: Inhibition of pig kidney trehalase assessed as p-nitrophenol release at 1000 uM by spectrophotometrically
T7 sequence (whole entry): T2 sequence (I3LIR5 whole entry)

[13] = biological target: T8, Beta-mannosidase (Rattus norvegicus) (UniProt Q4FZV0); assay: Inhibition of rat epididymis beta-mannosidase assessed as p-nitrophenol release at 1000 uM by spectrophotometrically
T8 sequence (whole entry): T1 sequence (Q4FZV0 whole entry)

Alpha-galactosidase = Alpha-galactosidase (Coffea arabica, UniProt Q42656); assay: Inhibition of coffee bean alpha-galactosidase assessed as p-nitrophenol release by spectrophotometrically; how it was run: as §2
Chain of Alpha-galactosidase (Q42656 whole entry): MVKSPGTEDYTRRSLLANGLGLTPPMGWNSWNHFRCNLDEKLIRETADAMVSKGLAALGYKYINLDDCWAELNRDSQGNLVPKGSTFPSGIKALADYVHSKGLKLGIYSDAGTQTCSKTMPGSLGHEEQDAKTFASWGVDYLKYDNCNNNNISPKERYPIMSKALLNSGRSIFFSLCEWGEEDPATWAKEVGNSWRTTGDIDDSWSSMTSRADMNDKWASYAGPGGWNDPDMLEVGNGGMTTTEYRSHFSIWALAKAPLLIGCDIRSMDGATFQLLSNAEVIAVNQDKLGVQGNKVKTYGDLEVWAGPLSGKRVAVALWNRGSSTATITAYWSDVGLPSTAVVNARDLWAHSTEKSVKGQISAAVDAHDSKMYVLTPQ

[14] = biological target: T6, Sucrase-isomaltase, intestinal; assay: Inhibition of rat intestinal isomaltase assessed as glucose release by Glucose B-test
Aspergillus niger = assay: Inhibition of Aspergillus niger amyloglucosidase assessed as glucose release at 1000 uM by Glucose B-test; how it was run: as §1
[15] = biological target: Sucrase-isomaltase, intestinal (Rattus norvegicus) (UniProt P23739); assay: Inhibition of rat intestinal sucrase assessed as glucose release at 1000 uM by Glucose B-test; how it was run: as §3
Chain of Sucrase-isomaltase, intestinal (Rattus norvegicus) (P23739 1-1013 limits assumed): as the sequence (P23739 1-1013 limits assumed) above
Chain of Sucrase-isomaltase, intestinal (Rattus norvegicus) (P23739 1014-1841 limits assumed): as the sequence (P23739 1014-1841 limits assumed) above

[16] = biological target: Sucrase-isomaltase, intestinal (Rattus norvegicus) (UniProt P23739); assay: Inhibition of rat intestinal isomaltase assessed as glucose release at 1000 uM by Glucose B-test; how it was run: as §3
Saccharomyces cerevisiae = assay: Inhibition of yeast alpha-glucosidase assessed as p-nitrophenol release at 1000 uM by spectrophotometrically; how it was run: as §2
Beta-galactosidase = biological target: T9, Beta-galactosidase (Bos taurus, UniProt Q58D55); assay: Inhibition of bovine liver beta-galactosidase assessed as p-nitrophenol release by spectrophotometrically; how it was run: as §2
T9 sequence (Q58D55 whole entry): T4 sequence (whole entry)

pIC50 [1]	pIC50 [2]	pIC50 (Alpha-glucosidase MAL62)	pIC50 [5]	inhibition [6] [%]	inhibition [7] [%]	inhibition [8] [%]	inhibition (Rattus norvegicus) [%]	inhibition (Oryza sativa) [%]	inhibition [11] [%]	inhibition [13] [%]	Compound	further results
3.40	6.96	6.08	5.92	< 50	< 50	< 50					OC[C@H]1NC[C@@H](O)[C@@H]1O	pIC50 (Beta-mannosidase): 3.54; pIC50 [3]: 3.82; pIC50 (Uncharacterized protein): 5.60; pIC50 [4]: 3.92
											C[C@@H]1N[C@H](CO)[C@@H](O)[C@H](O)[C@@H]1O	pKi [9]: 8.28
3.21	4.92	4.11	3.54		< 50	< 50	< 50	< 50	< 50	< 50	OCCN1C[C@@H](O)[C@H](O)[C@H]1CO	pIC50 [10]: 3.60; inhibition [12]: < 50%; pIC50 (Alpha-galactosidase): 3.15; pIC50 [14]: 4.08
				< 50	< 50	< 50	< 50	< 50	< 50	< 50	OC[C@H]1O[C@@H](OC[C@H]2NC[C@@H](O)[C@@H]2O)[C@H](O)[C@@H](O)[C@@H]1O	inhibition (Aspergillus niger): < 50%; inhibition [15]: < 50%; inhibition [16]: < 50%; inhibition (Saccharomyces cerevisiae): < 50%
	3.62	3.59									OCCN1[C@H](CO)[C@@H](O)[C@H](O)[C@H]1CO	inhibition [12]: < 50%
3.00			3.64	< 50	< 50		< 50		< 50		OC[C@H]1NC[C@H](O)[C@@H]1O [IMINORIBITOL]	pIC50 (Beta-galactosidase): 3.42; pIC50 (Beta-mannosidase): 4.74; pIC50 [4]: 3.00
				< 50	< 50	< 50	< 50	< 50	< 50	< 50	OC[C@H]1NC[C@@H](O[C@@H]2O[C@H](CO)[C@@H](O)[C@H](O)[C@H]2O)[C@@H]1O	inhibition (Aspergillus niger): < 50%; inhibition [15]: < 50%; inhibition [16]: < 50%; inhibition (Saccharomyces cerevisiae): < 50%
